Data reported in ChEMBL document CHEMBL2417509, “Synthesis and biological evaluation of prodigiosene conjugates of porphyrin, estrone and 4-hydroxytamoxifen” (2013).

Experiments:
Assay type in all cases: functional
MDA-MB-435 = experiment: Cytotoxicity against human MDA-MB-435 cells after 2 days by sulforhodamine B assay; details: MDA-MB-435, 48 h
How it was run: (§1)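 NCI60 multi-dose screen, 59 human tumour lines available. Cells exposed to compound across a 5-log mol/L concentration range for 2 days, then fixed and stained with sulphorhodamine B, optical density read. Growth inhibition calculated against time-zero control and untreated cells. GI50 derived from the dose series, average of two replicates.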

NCI-H522 = experiment: Cytotoxicity against human NCI-H522 cells after 2 days by sulforhodamine B assay; details: NCI-H522, 48 h; how it was run: as §1
HOP-92 = experiment: Cytotoxicity against human HOP92 cells after 2 days by sulforhodamine B assay; details: HOP-92, 48 h; how it was run: as §1
HT-29 = experiment: Cytotoxicity against human HT-29 cells after 2 days by sulforhodamine B assay; details: HT-29, 48 h; how it was run: as §1
NCI-H23 = experiment: Cytotoxicity against human NCI-H23 cells after 2 days by sulforhodamine B assay; details: NCI-H23, 48 h; how it was run: as §1
OVCAR-5 = experiment: Cytotoxicity against human OVCAR5 cells after 2 days by sulforhodamine B assay; details: OVCAR-5, 48 h; how it was run: as §1
SNB-19 = experiment: Cytotoxicity against human SNB19 cells after 2 days by sulforhodamine B assay; details: SNB-19, 48 h
How it was run: (§2)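 NCI DTP NCI60 multi-dose screen (59 human tumour lines available). Cells exposed to compound over a 5-log mol/L concentration range for 2 days, then fixed and stained with sulphorhodamine B, with optical density read. Growth inhibition calculated relative to time-zero cells and untreated cells, giving GI50 (half-maximal growth inhibition concentration). Average of two replicates.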

OVCAR-4 = experiment: Cytotoxicity against human OVCAR4 cells after 2 days by sulforhodamine B assay; details: OVCAR-4, 48 h; how it was run: as §1
CAKI-1 = experiment: Cytotoxicity against human CAKI-1 cells after 2 days by sulforhodamine B assay; details: CAKI-1, 48 h; how it was run: as §1
T47D = experiment: Cytotoxicity against human T47D cells after 2 days by sulforhodamine B assay; details: 48 h; how it was run: as §2
SF-295 = experiment: Cytotoxicity against human SF295 cells after 2 days by sulforhodamine B assay; details: SF-295, 48 h; how it was run: as §1
786-0 = experiment: Cytotoxicity against human 786-0 cells after 2 days by sulforhodamine B assay; details: 786-0, 48 h; how it was run: as §1
LOX IMVI = experiment: Cytotoxicity against human LOXIMVI cells after 2 days by sulforhodamine B assay; details: 48 h; how it was run: as §1
SN12C = experiment: Cytotoxicity against human SN12C cells after 2 days by sulforhodamine B assay; details: 48 h; how it was run: as §1
[1] = Cytotoxicity against human NCI-ADR-RES cells after 2 days by sulforhodamine B assay; details: 48 h; how it was run: as §1
MOLT-4 = experiment: Cytotoxicity against human MOLT4 cells after 2 days by sulforhodamine B assay; details: MOLT-4, 48 h; how it was run: as §1
NCI-H460 = experiment: Cytotoxicity against human NCI-H460 cells after 2 days by sulforhodamine B assay; details: NCI-H460, 48 h; how it was run: as §1
M14 = experiment: Cytotoxicity against human M14 cells after 2 days by sulforhodamine B assay; details: M14, 48 h; how it was run: as §1
A549 = experiment: Cytotoxicity against human A549/ATCC cells after 2 days by sulforhodamine B assay; details: A549, 48 h; how it was run: as §1
MDA-MB-468 = experiment: Cytotoxicity against human MDA-MB-468 cells after 2 days by sulforhodamine B assay; details: MDA-MB-468, 48 h; how it was run: as §1
U-251 = experiment: Cytotoxicity against human U251 cells after 2 days by sulforhodamine B assay; details: U-251, 48 h; how it was run: as §2
HCT-116 = experiment: Cytotoxicity against human HCT116 cells after 2 days by sulforhodamine B assay; details: HCT-116, 48 h; how it was run: as §1
TK-10 = experiment: Cytotoxicity against human TK10 cells after 2 days by sulforhodamine B assay; details: TK-10, 48 h; how it was run: as §2
DU-145 = experiment: Cytotoxicity against human DU145 cells after 2 days by sulforhodamine B assay; details: DU-145, 48 h; how it was run: as §1
SK-OV-3 = experiment: Cytotoxicity against human SKOV3 cells after 2 days by sulforhodamine B assay; details: SK-OV-3, 48 h; how it was run: as §1
A498 = experiment: Cytotoxicity against human A498 cells after 2 days by sulforhodamine B assay; details: A498, 48 h; how it was run: as §1
SF-539 = experiment: Cytotoxicity against human SF539 cells after 2 days by sulforhodamine B assay; details: SF-539, 48 h; how it was run: as §1
SF-268 = experiment: Cytotoxicity against human SF268 cells after 2 days by sulforhodamine B assay; details: SF-268, 48 h; how it was run: as §1
NCI-H322M = experiment: Cytotoxicity against human NCI-H322M cells after 2 days by sulforhodamine B assay; details: 48 h; how it was run: as §1
[2] = read-out: LC50 (the source's name)

CCC(=C(c1ccc(OCCN(C)C)cc1)c1ccc(OC(=O)CCCCC(=O)C2=C(C)/C(=C/c3[nH]c(-c4ccc[nH]4)cc3OC)N=C2C)cc1)c1ccccc1
GI50 (MDA-MB-435): 6.92 µM
TGI (MDA-MB-435): 45.7 µM
CC50 (MDA-MB-435; [2]): > 100 µM
GI50 (NCI-H522): 3.55 µM
LC50 (NCI-H522): 43.6 µM
TGI (NCI-H522): 14.4 µM
GI50 (HOP-92): 1.12 µM
TGI (HOP-92): 6.31 µM
CC50 (HOP-92; [2]): 47.9 µM
GI50 (HT-29): 3.02 µM
LC50 (HT-29): 74.1 µM
TGI (HT-29): 14.8 µM
GI50 (NCI-H23): 12.6 µM
LC50 (concentration killing 50% of cells) (NCI-H23): 69.2 µM
TGI (NCI-H23): 29.5 µM
GI50 (OVCAR-5): 10.5 µM
LC50 (OVCAR-5): 47.9 µM
TGI (OVCAR-5): 22.4 µM
GI50 (SNB-19): 8.13 µM
TGI (SNB-19): 23.4 µM
CC50 (SNB-19; [2]): 56.2 µM
GI50 (OVCAR-4): 4.37 µM
LC50 (concentration killing 50% of cells) (OVCAR-4): 70.8 µM
TGI (OVCAR-4): 22.4 µM
GI50 (CAKI-1): 6.31 µM
LC50 (concentration killing 50% of the cells present at time zero) (CAKI-1): > 100 µM
TGI (CAKI-1): 36.3 µM
GI50 (T47D): 1.38 µM
LC50 (concentration killing 50% of cells) (T47D): 39.8 µM
TGI (T47D): 6.03 µM
GI50 (SF-295): 7.24 µM
LC50 (SF-295): 45.7 µM
TGI (SF-295): 20.4 µM
GI50 (786-0): 4.79 µM
LC50 (concentration killing 50% of cells) (786-0): 52.5 µM
TGI (786-0): 19 µM
GI50 (LOX IMVI): 2.04 µM
LC50 (LOX IMVI): 43.6 µM
TGI (LOX IMVI): 5.13 µM
GI50 (SN12C): 5.37 µM
TGI (SN12C): 21.4 µM
CC50 (SN12C; [2]): 56.2 µM
GI50 [1]: 12.6 µM
TGI [1]: 46.8 µM
CC50 [1, 2]: > 100 µM
GI50 (MOLT-4): 1.74 µM
TGI (MOLT-4): 25.1 µM
CC50 (MOLT-4; [2]): > 100 µM
GI50 (NCI-H460): 3.98 µM
LC50 (NCI-H460): 53.7 µM
TGI (NCI-H460): 15.5 µM
GI50 (M14): 1.82 µM
TGI (M14): 3.98 µM
CC50 (M14; [2]): 8.71 µM
GI50 (A549): 3.89 µM
LC50 (concentration giving 50% net cell kill) (A549): 50.1 µM
TGI (A549): 15.8 µM
GI50 (MDA-MB-468): 2.45 µM
LC50 (MDA-MB-468): 41.7 µM
TGI (MDA-MB-468): 14.8 µM
GI50 (U-251): 7.76 µM
LC50 (U-251): > 100 µM
TGI (U-251): 30.2 µM
GI50 (HCT-116): 3.55 µM
LC50 (concentration killing 50% of cells vs time zero) (HCT-116): 37.1 µM
TGI (HCT-116): 13.8 µM
GI50 (TK-10): 12.9 µM
LC50 (TK-10): 50.1 µM
TGI (TK-10): 25.1 µM
GI50 (DU-145): 7.76 µM
LC50 (concentration killing 50% of starting cells) (DU-145): 50.1 µM
TGI (DU-145): 20.9 µM
GI50 (SK-OV-3): 14.1 µM
LC50 (concentration killing 50% of starting cells) (SK-OV-3): 52.5 µM
TGI (SK-OV-3): 26.9 µM
GI50 (A498): 12.9 µM
LC50 (A498): 53.7 µM
TGI (A498): 26.3 µM
GI50 (SF-539): 12.9 µM
LC50 (SF-539): 58.9 µM
TGI (SF-539): 27.5 µM
GI50 (SF-268): 7.76 µM
LC50 (concentration killing 50% of cells) (SF-268): > 100 µM
TGI (SF-268): 30.2 µM
GI50 (NCI-H322M): 13.5 µM
LC50 (concentration killing 50% of cells) (NCI-H322M): 69.2 µM
TGI (NCI-H322M): 30.9 µM
